Experimental data from ChEMBL document CHEMBL3751743, “Synthesis and anti-cancer screening of novel heterocyclic-(2H)-1,2,3-triazoles as potential anti-cancer agents” (Medchemcomm, 2015).

Assays:
[1] = tested on: MDA-MB-231; test: Cytotoxicity against human MDA-MB-231 cells after 48 hrs by SRB assay; format: functional; conditions: MDA-MB-231, 48 h
Procedure, shortened: (§1)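 NCI-60 five-dose screen: compounds dissolved in DMSO/H2O, tested at five 10-fold dilutions (10^-4 to 10^-8 M) for 48 h. Growth measured by sulforhodamine B optical density at time zero and after 48 h drug or vehicle exposure. Percentage growth calculated relative to control. GI50 is the molar concentration giving 50% reduction in net cell growth versus day-0 cell numbers.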

[2] = Cytotoxicity against human SW620 cells after 48 hrs by SRB assay; format: functional; conditions: SW-620, 48 h; procedure, shortened: as §1
[3] = Cytotoxicity against human OVCAR8 cells after 48 hrs by SRB assay; format: functional; conditions: OVCAR-8, 48 h; procedure, shortened: as §1
[4] = tested on: MDA-MB-468; test: Cytotoxicity against human MDA-MB-468 cells after 48 hrs by SRB assay; format: functional; conditions: MDA-MB-468, 48 h; procedure, shortened: as §1
[5] = Cytotoxicity against human IGROV1 cells after 48 hrs by SRB assay; format: functional; conditions: IGROV-1, 48 h
Procedure, shortened: (§2)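 NCI-60 five-dose screen: compounds in DMSO/H2O tested at 10^-4 to 10^-8 M (10-fold steps) for 48 h. Cell mass read by sulforhodamine B optical density at time zero and after exposure to compound or vehicle. GI50 is the concentration giving 50% reduction in net cell growth relative to day-0 cell numbers.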

[6] = Cytotoxicity against human HOP92 cells after 48 hrs by SRB assay; format: functional; conditions: HOP-92, 48 h; procedure, shortened: as §1
[7] = tested on: CCRF-CEM; test: Cytotoxicity against human CCRF-CEM cells after 48 hrs by SRB assay; format: functional; procedure, shortened: as §1
[8] = tested on: U-251; test: Cytotoxicity against human U251 cells after 48 hrs by SRB assay; format: functional; conditions: U-251, 48 h
Procedure, shortened: (§3)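 NCI-60 five-dose screen. Compounds dissolved in DMSO/H2O and tested at five 10-fold dilutions (10^-4 to 10^-8 M) for 48 h. Growth read by sulforhodamine B optical density at time zero and after 48 h of exposure to compound or vehicle. Percent growth calculated against control. GI50 is the molar concentration giving 50% reduction in net cell growth relative to cell number on day 0.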

[9] = tested on: SN12C; test: Cytotoxicity against human SN12C cells after 48 hrs by SRB assay; format: functional; procedure, shortened: as §1
[10] = tested on: NCI-H522; test: Cytotoxicity against human NCI-H522 cells after 48 hrs by SRB assay; format: functional; conditions: NCI-H522, 48 h; procedure, shortened: as §1
[11] = tested on: 786-0; test: Cytotoxicity against human 786-0 cells after 48 hrs by SRB assay; format: functional; conditions: 786-0, 48 h; procedure, shortened: as §1
[12] = Cytotoxicity against human LOXIMVI cells after 48 hrs by SRB assay; format: functional; conditions: LOX IMVI; procedure, shortened: as §1
[13] = Cytotoxicity against human COLO205 cells after 48 hrs by SRB assay; format: functional; conditions: COLO 205, 48 h; procedure, shortened: as §1
[14] = tested on: SK-MEL-5; test: Cytotoxicity against human SK-MEL-5 cells after 48 hrs by SRB assay; format: functional; conditions: SK-MEL-5, 48 h; procedure, shortened: as §1
[15] = Cytotoxicity against human DU145 cells after 48 hrs by SRB assay; format: functional; conditions: DU-145, 48 h; procedure, shortened: as §1
[16] = Cytotoxicity against human HL-60(TB) cells after 48 hrs by SRB assay; format: functional; conditions: HL-60, 48 h; procedure, shortened: as §1
[17] = Cytotoxicity against human RPMI8226 cells after 48 hrs by SRB assay; format: functional; conditions: RPMI-8226, 48 h; procedure, shortened: as §1
[18] = Cytotoxicity against human UO31 cells after 48 hrs by SRB assay; format: functional; conditions: UO-31, 48 h; procedure, shortened: as §3
[19] = tested on: MCF7; test: Cytotoxicity against human MCF7 cells after 48 hrs by SRB assay; format: functional; conditions: MCF7, 48 h; procedure, shortened: as §1
[20] = tested on: K562; test: Cytotoxicity against human K562 cells after 48 hrs by SRB assay; format: functional; conditions: K562, 48 h; procedure, shortened: as §1
[21] = tested on: M14; test: Cytotoxicity against human M14 cells after 48 hrs by SRB assay; format: functional; conditions: M14, 48 h; procedure, shortened: as §1
[22] = Cytotoxicity against human NCI-ADR-RES cells after 48 hrs by SRB assay; format: functional; procedure, shortened: as §1
[23] = Cytotoxicity against human Hs 578T cells after 48 hrs by SRB assay; format: functional; procedure, shortened: as §1
[24] = tested on: A498; test: Cytotoxicity against human A498 cells after 48 hrs by SRB assay; format: functional; conditions: A498, 48 h; procedure, shortened: as §1
[25] = molecular target: Tubulin (Sus scrofa, UniProt P02554+P02550); test: Inhibition of porcine brain tubulin polymerization by spectrophotometric analysis
Procedure, shortened: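 Tubulin at 4 mg/mL in cold 80 mM PIPES pH 6.9 with 2 mM MgCl2, 0.5 mM EGTA, GTP and 10% glycerol. Compound (added as 10x stock in 50% DMSO) or DMSO was preincubated 2 min at 37 °C in a prewarmed plate. Cold tubulin was then added, and polymerization at 37 °C was followed by A340 over time. Dose-response, mean ± s.d., n=3.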

[26] = Cytotoxicity against human SF268 cells after 48 hrs by SRB assay; format: functional; conditions: SF-268, 48 h; procedure, shortened: as §1
[27] = Cytotoxicity against human SKOV3 cells after 48 hrs by SRB assay; format: functional; conditions: SK-OV-3, 48 h; procedure, shortened: as §1
[28] = Cytotoxicity against human SF295 cells after 48 hrs by SRB assay; format: functional; conditions: SF-295, 48 h; procedure, shortened: as §1
[29] = tested on: NCI-H460; test: Cytotoxicity against human NCI-H460 cells after 48 hrs by SRB assay; format: functional; conditions: NCI-H460, 48 h; procedure, shortened: as §1
[30] = Cytotoxicity against human Caki1 cells after 48 hrs by SRB assay; format: functional; conditions: CAKI-1, 48 h; procedure, shortened: as §1
[31] = Cytotoxicity against human MOLT4 cells after 48 hrs by SRB assay; format: functional; conditions: MOLT-4, 48 h; procedure, shortened: as §1
[32] = tested on: MDA-MB-435; test: Cytotoxicity against human MDA-MB-435 cells after 48 hrs by SRB assay; format: functional; conditions: MDA-MB-435, 48 h; procedure, shortened: as §1
[33] = Cytotoxicity against human UACC257 cells after 48 hrs by SRB assay; format: functional; conditions: UACC-257, 48 h; procedure, shortened: as §3
[34] = Cytotoxicity against human OVCAR5 cells after 48 hrs by SRB assay; format: functional; conditions: OVCAR-5, 48 h; procedure, shortened: as §1
[35] = Cytotoxicity against human HOP62 cells after 48 hrs by SRB assay; format: functional; conditions: HOP-62, 48 h; procedure, shortened: as §2
[36] = Cytotoxicity against human HCC2998 cells after 48 hrs by SRB assay; format: functional; conditions: HCC 2998, 48 h; procedure, shortened: as §1
[37] = tested on: SK-MEL-28; test: Cytotoxicity against human SK-MEL-28 cells after 48 hrs by SRB assay; format: functional; conditions: SK-MEL-28, 48 h; procedure, shortened: as §1
[38] = tested on: SR; test: Cytotoxicity against human SR cells after 48 hrs by SRB assay; format: functional; procedure, shortened: as §1
[39] = Cytotoxicity against human UACC62 cells after 48 hrs by SRB assay; format: functional; conditions: UACC-62, 48 h; procedure, shortened: as §3
[40] = tested on: A549; test: Cytotoxicity against human A549 cells after 48 hrs by SRB assay; format: functional; conditions: A549, 48 h; procedure, shortened: as §1
[41] = Cytotoxicity against human OVCAR3 cells after 48 hrs by SRB assay; format: functional; conditions: OVCAR-3, 48 h; procedure, shortened: as §1
[42] = Cytotoxicity against human SNB75 cells after 48 hrs by SRB assay; format: functional; conditions: SNB-75, 48 h; procedure, shortened: as §1
[43] = Cytotoxicity against human SF539 cells after 48 hrs by SRB assay; format: functional; conditions: SF-539, 48 h; procedure, shortened: as §1
[44] = tested on: NCI-H23; test: Cytotoxicity against human NCI-H23 cells after 48 hrs by SRB assay; format: functional; conditions: NCI-H23, 48 h; procedure, shortened: as §1
[45] = Cytotoxicity against human HCT15 cells after 48 hrs by SRB assay; format: functional; conditions: HCT-15, 48 h; procedure, shortened: as §1
[46] = tested on: ACHN; test: Cytotoxicity against human ACHN cells after 48 hrs by SRB assay; format: functional; procedure, shortened: as §1
[47] = tested on: SK-MEL-2; test: Cytotoxicity against human SK-MEL-2 cells after 48 hrs by SRB assay; format: functional; conditions: SK-MEL-2, 48 h; procedure, shortened: as §1
[48] = Cytotoxicity against human BT549 cells after 48 hrs by SRB assay; format: functional; conditions: BT-549, 48 h; procedure, shortened: as §1
[49] = Cytotoxicity against human SNB19 cells after 48 hrs by SRB assay; format: functional; conditions: SNB-19, 48 h; procedure, shortened: as §1
[50] = tested on: HT-29; test: Cytotoxicity against human HT-29 cells after 48 hrs by SRB assay; format: functional; conditions: HT-29, 48 h; procedure, shortened: as §1
[51] = Cytotoxicity against human Hs578T cells assessed as reduction of cell viability after 48 hrs by calcein-AM-based fluorescence analysis; format: functional; conditions: Hs-578T
Procedure, shortened: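 Cells seeded at 3,000 per well in DMEM with 10% FBS and left overnight at 37 °C. A range of compound concentrations or vehicle was then added for 48 h. Cells were washed with DPBS pH 7.4 and loaded with 2 μM calcein-AM for 30 min at 25 °C. Fluorescence read at ex 490/em 520 nm; viability is given relative to untreated control (100%). Mean ± s.d.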

[52] = tested on: KM12; test: Cytotoxicity against human KM12 cells after 48 hrs by SRB assay; format: functional; conditions: KM12, 48 h; procedure, shortened: as §1
[53] = Cytotoxicity against human OVCAR4 cells after 48 hrs by SRB assay; format: functional; conditions: OVCAR-4, 48 h; procedure, shortened: as §1
[54] = Cytotoxicity against human HCT116 cells after 48 hrs by SRB assay; format: functional; conditions: HCT-116, 48 h; procedure, shortened: as §1
[55] = Cytotoxicity against human PC3 cells after 48 hrs by SRB assay; format: functional; conditions: PC-3, 48 h; procedure, shortened: as §1

`COc1cc(-c2n[nH]nc2-c2cc3ccccc3s2)cc(OC)c1OC` gave a GI50 [1] of 14 nM, a GI50 [2] of under 10 nM and a GI50 [3] of under 10 nM. For the same molecule, the GI50 [4] was under 10 nM, the GI50 [5] was under 10 nM and the GI50 [6] was under 10 nM. It also gave a GI50 [7] of 28 nM, a GI50 [8] of under 10 nM and a GI50 [9] of 48 nM. The GI50 [10] was under 10 nM, the GI50 [11] was under 10 nM and the GI50 [12] was under 10 nM. The GI50 [13] was under 10 nM, the GI50 [14] was under 10 nM and the GI50 [15] was under 10 nM. It also gave a GI50 [16] of under 10 nM, a GI50 [17] of under 10 nM and a GI50 [18] of under 10 nM. The GI50 [19] was under 10 nM, the GI50 [20] was under 10 nM and the GI50 [21] was under 10 nM. It also gave a GI50 [22] of under 10 nM, a GI50 [23] of under 10 nM and a GI50 [24] of under 10 nM. For the same molecule, the IC50 [25] was 1700 nM, the GI50 [26] was under 10 nM and the GI50 [27] was under 10 nM. For the same molecule, the GI50 [28] was under 10 nM, the GI50 [29] was under 10 nM and the GI50 [30] was under 10 nM. For the same molecule, the GI50 [31] was 42 nM, the GI50 [32] was under 10 nM and the GI50 [33] was under 10 nM. It also gave a GI50 [34] of 42 nM, a GI50 [35] of 15 nM and a GI50 [36] of 36 nM. It also gave a GI50 [37] of under 10 nM, a GI50 [38] of under 10 nM and a GI50 [39] of under 10 nM. The GI50 [40] was 23 nM, the GI50 [41] was under 10 nM and the GI50 [42] was under 10 nM. It also gave a GI50 [43] of under 10 nM, a GI50 [44] of under 10 nM and a GI50 [45] of under 10 nM. It also gave a GI50 [46] of under 10 nM, a GI50 [47] of under 10 nM and a GI50 [48] of under 10 nM. The GI50 [49] was under 10 nM, the GI50 [50] was 20 nM and the GI50 [51] was 10 nM. The GI50 [52] was 22 nM, the GI50 [53] was 42 nM and the GI50 [54] was under 10 nM. The GI50 [55] was 34 nM.
